What was measured:
T. gondii tachyzoites [1] = assay: In vivo activity against T. gondii in infected mice; set-up: species or system Toxoplasma gondii RH strain in BALB/c mouse; conditions: 20 mg/kg intraperitoneal once a day for 7 days, P ≤ 0.05
Procedure, shortened: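 BALB/c mice were infected ip with 1 × 10^3 RH tachyzoites. Treatment started 4 h later, ip once daily for 7 days: test compound 20 mg/kg·bw, azithromycin 50 mg/kg·bw (positive control) or PBS. One mL of ascites was aspirated, washed and centrifuged, and DNA extracted. Parasites were quantified by PCR against a standard curve of serially diluted RH tachyzoite DNA (3.00 × 10^6 to 3.00 × 10^3/mL).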

T. gondii tachyzoites [2] = assay: ATP level in tachyzoites; format: cell-based, Toxoplasma gondii RH strain; conditions: 1 or 5 μM, 8 or 24 h, P ≤ 0.05
Procedure, shortened: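 Infected Vero cultures were exposed to 1 or 5 μM test compound in DMEM for 8 or 24 h. Tachyzoites were then isolated, purified and lysed, and ATP was measured and expressed as μmol/L. Three independent experiments were run.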

[3] = test system: T. gondii tachyzoites in Vero cells; assay: Plaque assay; format: cell-based, Toxoplasma gondii RH strain
Procedure, shortened: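 Proliferation arm: Vero monolayers were infected with 2 × 10^4 tachyzoites per well for 8 h, then given 0.625–10.0 μM test compound in DMEM with 1% FBS for 24 h. Invasion arm: tachyzoites were pre-exposed to compound, then allowed to infect Vero cells for 2 h. Drug-free controls were included. After 48, 72 or 96 h, cells were PBS-washed, fixed in 4% paraformaldehyde and stained with crystal violet for 10 min. PVs per field and parasites per PV were counted in ≥20 random fields per well (40× objective).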

[4] = Pharmacokinetics in mouse plasma; format: in vivo; conditions: female, BALB/c, ip, 20 mg/kg
Procedure, shortened: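 Test compound was formulated at 2 mg/mL in saline with 10% ethanol and 10% Cremophor EL. It was given ip at 20 mg/kg to 9 female BALB/c mice. Blood was sampled at 0, 0.083, 0.25, 0.5, 1, 2, 4, 8, 12 and 24 h and centrifuged at 3000 rpm for 10 min; plasma was stored at −20 °C. The PK model was selected by minimum AIC. Parameters are mean ± SD (n = 3).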

T. gondii tachyzoites [5] = assay: Mitochondrial membrane potential; format: cell-based, Toxoplasma gondii RH strain; conditions: 1 or 5 μM, 8 or 24 h, P ≤ 0.05
Procedure, shortened: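 Tachyzoites inside Vero monolayers were treated with 1 or 5 μM test compound in DMEM for 8 or 24 h. After a PBS wash, cultures were stained with 50 nM MitoTracker Red CMXRos for 20 min. Fluorescence was read on a microplate reader. Triplicate experiments.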

[6] = test system: T. gondii tachyzoites in Vero cells; assay: Transmission electron microscopy; format: cell-based, Toxoplasma gondii RH strain; conditions: 5 μM
Procedure, shortened: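 Vero cells in T25 flasks were infected with 2 × 10^6 tachyzoites for 8 h, then cultured with 5 μM test compound for 8 or 24 h. Cells were detached with TrypLE (2 min), PBS-washed and fixed in 2.5% glutaraldehyde (4 °C, 12 h). Post-fixation used 1% osmium in the dark for 1.5 h. Samples were dehydrated through alcohol and acetone and embedded in Epon. Ultrathin sections were stained with uranyl acetate/lead citrate and examined by TEM.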

T. gondii tachyzoites [7] = assay: Anti-invasion assessment by qPCR; format: cell-based, Toxoplasma gondii RH strain
Procedure, shortened: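 Vero monolayers were preincubated with 0.625–10.0 μM test compound in DMEM with 1% FBS. Controls were 11.5 μM azithromycin (positive) and no drug (negative). Then 2 × 10^6 fresh tachyzoites were added per well for 2 h. Cells were washed twice with DPBS and kept in DMEM for 24 h. DNA was extracted and the T. gondii 529 bp repeat quantified by qPCR. Inhibition rate is relative to untreated control, from triplicate independent experiments.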

Safety assay in mice = format: in vivo, mouse; conditions: 5, 10 or 20 mg/kg intraperitoneal, over 7 days
Procedure, shortened: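 BALB/c mice received test compound ip once daily for 7 days at 5, 10 or 20 mg/kg. It was formulated at 2 mg/mL in saline with 10% ethanol and 10% Cremophor EL. Controls received solvent alone or PBS. Clinical toxicity was monitored during dosing and for a further 23 days.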

T. gondii tachyzoites [8] = assay: ROS production assay; format: cell-based, Toxoplasma gondii RH strain; conditions: 1 or 5 μM, dose-dependent
Procedure, shortened: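 Infected Vero cultures were treated with 1 or 5 μM test compound or left untreated. Then 2 × 10^6 tachyzoites were isolated and PBS-washed. They were loaded with 7.5 μM CMH2DCFDA for 10 min, washed three times and resuspended in PBS. Fluorescence was read at excitation 488 nm and emission 525 nm. Triplicate experiments.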

Cytotoxicity assay = format: cell-based; conditions: African green monkey, Vero cells
Procedure, shortened: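 Vero cells were seeded at 1 × 10^4 per well, grown to monolayer, then exposed for 24 h to 0.78125–100 μM test compound in DMEM with 1% FBS (DMSO <1% v/v), with an untreated control. Viability was read by CCK-8 (1 h, absorbance 450 nm). Survival % = (treated − blank)/(control − blank) × 100. Triplicate independent experiments.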

T. gondii tachyzoites [9] = assay: Anti-proliferation activity by qPCR; format: cell-based, Toxoplasma gondii RH strain
Procedure, shortened: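 Vero monolayers in 6-well plates were infected with 2 × 10^5 tachyzoites per well. After 8 h, test compound (0.625–10.0 μM) or azithromycin was added in DMEM with 1% FBS for 24 h, with a drug-free negative control. Total DNA was extracted and the 529 bp repeat quantified by qPCR. EC50 and therapeutic index were calculated. Values are mean ± SD of at least three independent experiments.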

CCCCCCCc1cc(O)c2ccccc2[n+]1[O-] [HQNO, 2-Heptyl-4-hydroxyquinoline N-oxide]
parasite burden in mouse peritoneum (T. gondii tachyzoites [1]): significantly decreased | ATP levels in parasites vs control (T. gondii tachyzoites [2]): significant dose-dependent decreases | tachyzoite growth (plaques formed) ([3]; 0.625–10 μM, after 6 days of incubation): dose-dependent inhibition | average number of tachyzoites within the PVs ([3]; P ≤ 0.05): decreased | invasion and proliferation ability of T. gondii (plaque) ([3]; after 48 h, 72 h, 96 h of incubation, P ≤ 0.05): significantly reduced | PV number vs control ([3]; pre- and post-infection, P ≤ 0.05): decreased significantly | AUC(0-inf) [4]: 3880 ± 308 ng·h/mL | AUC(0-t) [4]: 3860 ± 301 ng·h/mL | MRT inf [4]: 1.62 ± 0.464 h | MRT last [4]: 1.56 ± 0.446 h | Tmax [4]: 4.98 min | half-life [4]: 1.43 ± 0.393 h | k el [4]: 0.000135 s⁻¹ | ΔΨm in parasites vs control (T. gondii tachyzoites [5]): significant dose-dependent decreases | ultrastructure of T. gondii mitochondria (TEM) ([6]; 8 h): swollen | ultrastructure of T. gondii (TEM) ([6]; 24 h): parasite death | effect on mitochondria of host cells around PVs (TEM) ([6]; Vero host cells): does not affect | T. gondii invasion vs control (T. gondii tachyzoites [7]; 0.625–10 μM, P ≤ 0.05): significantly inhibited | clinical toxicity in mice (Safety assay in mice): no obvious clinical toxicity | ROS levels in T. gondii vs control (T. gondii tachyzoites [8]): increase | IC50 at 24 h (Cytotoxicity assay): 33.4 µM | T. gondii tachyzoite intracellular proliferation vs control (T. gondii tachyzoites [9]; 0.625–10 μM, concentration-dependent, P ≤ 0.05): significantly (P ≤ 0.05) inhibited

CC[C@H]1OC(=O)[C@H](C)[C@@H](O[C@H]2C[C@@](C)(OC)[C@@H](O)[C@H](C)O2)[C@H](C)[C@@H](O[C@@H]2O[C@H](C)C[C@H](N(C)C)[C@H]2O)[C@](C)(O)C[C@@H](C)CN(C)[C@H](C)[C@@H](O)[C@]1(C)O [azithromycin]
inhibition at 11.5 µM (T. gondii tachyzoites [7]; Toxoplasma gondii, read-out: anti-invasion inhibition rate): 54% | inhibition rate on intracellular proliferation of T. gondii tachyzoites (T. gondii tachyzoites [9]; positive control drug, 24 h, qPCR): 37.50%
